# According to ChEMBL document CHEMBL1667730, “Antibacterial and anti-inflammatory activities of 4-hydroxycordoin: potential therapeutic benefits” (J Nat Prod, 2011):
# Active and inactive are the calls of the source. The calls are words filed in the database; no cut-off is given here.
# Key:
# U-937 [1] = assay: Antiinflammatory activity in human U937 cells assessed as inhibition of LPS-induced AP-1 activation at 5 ug/ml treated 1 hrs before LPS challenge measured after 1 hr; type: functional, cell-based
# Procedure, shortened: (§1)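 PMA-differentiated U937 macrophages given compound at 5 µg/mL for 1 h, then A. actinomycetemcomitans LPS at 1 µg/mL for 1 h, 37 °C 5% CO2. Whole-cell extracts adjusted to 1 mg/mL protein; NF-κB p65 and AP-1 activation measured by Trans-AM kits. Unstimulated and compound-free controls included; triplicate, three independent experiments.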
# Porphyromonas gingivalis [2] = assay: Antibacterial activity against 14C-labeled Porphyromonas gingivalis ATCC 33277 assessed as inhibition of adhesion to human GMSM-K cells after 30 mins by scintillation counting; type: functional, cell-based
# Procedure, shortened: (§2)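 14C-amino acid-labelled (20 µCi/mL, 16 h, anaerobic) mid-log P. gingivalis washed in PBS pH 7.2, suspended to OD655 0.8 in prereduced PBS; mixed with compound (final 0, 0.2, 1, 5 µg/mL) and added to confluent GMSM-K monolayers for 30 min at 37 °C; unbound cells washed off, bound bacteria released with 0.5 M NaOH, scintillation counted. Triplicate, three independent assays, mean ± SD.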
# U-937 [3] = assay: Antiinflammatory activity in human U937 cells assessed as inhibition of LPS-induced NF-kappaB p65 activation at 5 ug/ml treated 1 hrs before LPS challenge measured after 1 hr; type: functional, cell-based; procedure, shortened: as §1
# U-937 [4] = assay: Antiinflammatory activity in human U937 cells assessed as inhibition of LPS-induced TNFalpha production at 5 ug/ml treated 2 hrs before LPS challenge measured after 24 hrs by ELISA; type: functional
# Procedure, shortened: (§3)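 PMA-differentiated U937 macrophages (10 ng/mL PMA 48 h, then 24 h rest) at 1 × 10^6 cells/mL in RPMI with 1% FBS; compound (0, 0.2, 1, 5 µg/mL) for 2 h, then A. actinomycetemcomitans ATCC 29522 LPS (1 µg/mL final) for 24 h, 37 °C 5% CO2. Supernatant cytokines and MMP-9 by ELISA (A450, 550 correction). Triplicate, two experiments, t test.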
# U-937 [5] = assay: Antiinflammatory activity in human U937 cells assessed as inhibition of LPS-induced PGE2 production at 5 ug/ml treated 2 hrs before LPS challenge measured after 24 hrs; type: functional, cell-based
# U-937 [6] = assay: Antiinflammatory activity in human U937 cells assessed as inhibition of LPS-induced MMP9 production at 5 ug/ml treated 2 hrs before LPS challenge measured after 24 hrs by ELISA; type: functional, cell-based; procedure, shortened: as §3
# Fusobacterium nucleatum = assay: Antibacterial activity against Fusobacterium nucleatum ATCC 25586 after 24 hrs; type: functional
# Procedure, shortened: (§4)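 Broth microdilution in THB-HK: 24 h cultures diluted to OD655 0.2, mixed 1:1 with compound (0–40 µg/mL, twofold steps from 0.63), 24 h at 37 °C anaerobic (N2-H2-CO2 80:10:10); growth by OD655 relative to untreated. MIC = lowest concentration with no growth; MBC from no-growth wells plated on THB-HK agar, 5 days anaerobic. Triplicate, two independent experiments.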
# U-937 [7] = assay: Antiinflammatory activity in human U937 cells assessed as inhibition of LPS-induced IL-6 production at 5 ug/ml treated 2 hrs before LPS challenge measured after 24 hrs by ELISA; type: functional; procedure, shortened: as §3
# Porphyromonas gingivalis [8] = assay: Antibacterial activity against 14C-labeled Porphyromonas gingivalis ATCC 33277 assessed as inhibition of adhesion to human GMSM-K cells at 1 ug/ml after 30 mins by scintillation counting relative to control; type: functional; conditions: ATCC 33277, GMSM-K, 0.5 h; procedure, shortened: as §2
# U-937 [9] = assay: Cytotoxicity against human U937 cells assessed as reduction of cell viability at up to 50 ug/ml after 2 hrs by MTT assay; type: cell-based; conditions: u-937, 2 h
# Procedure, shortened: (§5)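 MTT colorimetric viability assay on GMSM-K epithelial cells and PMA-differentiated U937 macrophages after 2 h exposure to compound at up to 50 µg/mL.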
# Porphyromonas gingivalis [10] = assay: Antibacterial activity against 14C-labeled Porphyromonas gingivalis ATCC 33277 assessed as inhibition of adhesion to human GMSM-K cells at 5 ug/ml after 30 mins by scintillation counting relative to control; type: functional; conditions: ATCC 33277, GMSM-K, 0.5 h; procedure, shortened: as §2
# Porphyromonas gingivalis [11] = assay: Antibacterial activity against 14C-labeled Porphyromonas gingivalis ATCC 33277 assessed as inhibition of adhesion to human GMSM-K cells at 0.2 ug/ml after 30 mins by scintillation counting; type: functional, cell-based; procedure, shortened: as §2
# U-937 [12] = assay: Antiinflammatory activity in human U937 cells assessed as inhibition of TNFalpha production at 5 ug/ml after 24 hrs by ELISA; type: functional, cell-based; procedure, shortened: as §3
# Porphyromonas gingivalis [13] = assay: Antibacterial activity against Porphyromonas gingivalis ATCC 33277 after 24 hrs; type: functional; procedure, shortened: as §4
# Prevotella intermedia [14] = assay: Antibacterial activity against Prevotella intermedia ATCC 25611 after 24 hrs; type: functional; procedure, shortened: as §4
# U-937 [15] = assay: Antiinflammatory activity in human U937 cells assessed as inhibition of CCL5 production at 5 ug/ml after 24 hrs by ELISA; type: functional, cell-based; procedure, shortened: as §3
# U-937 [16] = assay: Antiinflammatory activity in human U937 cells assessed as inhibition of IL-8 production at 5 ug/ml after 24 hrs by ELISA; type: functional, cell-based; procedure, shortened: as §3
# Prevotella intermedia [17] = assay: Antibacterial activity against Prevotella intermedia ATCC 25611 assessed as reduction of bacterial growth at 1.25 ug/ml after 24 hrs; type: functional; design: scale not given: the % may be the effect or the level left; procedure, shortened: as §4
# U-937 [18] = assay: Antiinflammatory activity in human U937 cells assessed as inhibition of LPS-induced IL-8 production at 5 ug/ml treated 2 hrs before LPS challenge measured after 24 hrs by ELISA; type: functional; procedure, shortened: as §3
# U-937 [19] = assay: Antiinflammatory activity in human U937 cells assessed as inhibition of IL1-beta production at 5 ug/ml after 24 hrs by ELISA; type: functional, cell-based; procedure, shortened: as §3
# U-937 [20] = assay: Antiinflammatory activity in human U937 cells assessed as inhibition of LPS-induced IL1-beta production at 5 ug/ml treated 2 hrs before LPS challenge measured after 24 hrs by ELISA; type: functional; procedure, shortened: as §3
# U-937 [21] = assay: Antiinflammatory activity in human U937 cells assessed as inhibition of IL-6 production at 5 ug/ml after 24 hrs by ELISA; type: functional, cell-based; procedure, shortened: as §3
# [22] = Cytotoxicity against human GMSM-K cells assessed as reduction of cell viability at up to 50 ug/ml after 2 hrs by MTT assay; type: cell-based; procedure, shortened: as §5
# U-937 [23] = assay: Antiinflammatory activity in human U937 cells assessed as inhibition of LPS-induced CCL5 production at 5 ug/ml treated 2 hrs before LPS challenge measured after 24 hrs by ELISA; type: functional; procedure, shortened: as §3
# U-937 [24] = assay: Antiinflammatory activity in human U937 cells assessed as inhibition of PGE2 production at 5 ug/ml after 24 hrs; type: functional, cell-based
# U-937 [25] = assay: Antiinflammatory activity in human U937 cells assessed as inhibition of LPS-induced MMP9 production at 1 ug/ml treated 2 hrs before LPS challenge measured after 24 hrs by ELISA; type: functional, cell-based; procedure, shortened: as §3
compound,measurement,setting,value
CC(C)=CCOc1ccc(C(=O)/C=C/c2ccc(O)cc2)c(O)c1,inhibition,U-937 [1],Active
same,inhibition,Porphyromonas gingivalis [2],Dose-dependent effect
same,inhibition,U-937 [3],Active
same,inhibition at 5 µg/mL,U-937 [4],23%
same,inhibition,U-937 [5],Active
same,inhibition,U-937 [6],Active
same,Activity,Fusobacterium nucleatum,Dose-dependent effect
same,MBC,"Fusobacterium nucleatum; ATCC 25586, 24 h",> 40 µg/mL
same,MIC,"Fusobacterium nucleatum; ATCC 25586, 24 h",40 µg/mL
same,inhibition at 5 µg/mL,U-937 [7],50%
same,inhibition at 1 µg/mL,Porphyromonas gingivalis [8],31%
same,Activity,U-937 [9],Non-toxic
same,inhibition at 5 µg/mL,Porphyromonas gingivalis [10],36%
same,inhibition,Porphyromonas gingivalis [11],inactive
same,inhibition,U-937 [12],inactive
same,Activity,Porphyromonas gingivalis [13],Dose-dependent effect
same,MBC,"Porphyromonas gingivalis [13]; ATCC 33277, 24 h",10 µg/mL
same,MIC,"Porphyromonas gingivalis [13]; ATCC 33277, 24 h",5 µg/mL
same,Activity,Prevotella intermedia [14],Dose-dependent effect
same,MBC,"Prevotella intermedia [14]; ATCC 25611, 24 h",5 µg/mL
same,MIC,"Prevotella intermedia [14]; ATCC 25611, 24 h",2.5 µg/mL
same,inhibition,U-937 [15],inactive
same,inhibition,U-937 [16],inactive
same,Activity,Prevotella intermedia [17],45%
same,inhibition at 5 µg/mL,U-937 [18],38%
same,inhibition,U-937 [19],inactive
same,inhibition at 5 µg/mL,U-937 [20],29%
same,inhibition,U-937 [21],inactive
same,Activity,[22],Non-toxic
same,inhibition at 5 µg/mL,U-937 [23],67%
same,inhibition,U-937 [24],inactive
same,inhibition,U-937 [25],Active
